Data on eleven compounds can be found in ChEMBL document CHEMBL2057105, “Effect of substitution at N″-position of N'-hydroxy-N-amino guanidines on tumor cell growth” (Bioorg Med Chem Lett, 2012).

The test deals with HL-60. The test is described as follows: Cytotoxicity against human HL60 cells after 72 hrs by trypan blue assay. It is filed as functional, cell-based. Particulars: HL-60, 72 h. The method, boiled down: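 HL-60 cells in log phase, grown in RPMI 1640 with 10% heat-inactivated FCS, 1% L-glutamine and 1% penicillin–streptomycin (37 °C, 5% CO₂), seeded at 0.1 × 10^6/mL in flasks and exposed to increasing compound concentrations for 72 h at 37 °C. Viable cells counted electronically after trypan blue staining; IC50 as 50% growth inhibition; means SD of at least three experiments.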
Broadly, the IC50 is the concentration needed to halve the response being measured. Compound `C/N=C(/NO)N/N=C/c1c2ccccc2cc2ccccc12` displayed an IC50 of 32.9 µM. For `CC/N=C(/NO)N/N=C/c1c2ccccc2cc2ccccc12` the value was 22.6 µM; for `CCC/N=C(/NO)N/N=C/c1c2ccccc2cc2ccccc12`, 24.9 µM. For `CC(C)/N=C(/NO)N/N=C/c1c2ccccc2cc2ccccc12` the value was 29.8 µM.

Turning to `ON/C(=N\C1CCCCC1)N/N=C/c1c2ccccc2cc2ccccc12`, the half-maximal inhibitory concentration (IC50) was 21.1 µM.

`ON/C(=N\Cc1ccccc1)N/N=C/c1c2ccccc2cc2ccccc12` showed a half-inhibitory concentration (IC50) of 19.3 µM. The result for `ON/C(=N\CCc1ccccc1)N/N=C/c1c2ccccc2cc2ccccc12` reads 19.6 µM; that for `CCCC/N=C(\NO)N/N=C/c1c2ccccc2cc2ccccc12`, 21.1 µM; that for `CC(=O)N/C(=N/O)N/N=C/c1c2ccccc2cc2ccccc12`, 20 µM. For `O=C(N/C(=N/O)N/N=C/c1c2ccccc2cc2ccccc12)c1ccc([N+](=O)[O-])cc1` the value was 10 µM; for `O=C(N/C(=N/O)N/N=C/c1c2ccccc2cc2ccccc12)c1cc([N+](=O)[O-])cc([N+](=O)[O-])c1`, 8 µM.
